Compound activity from PubChem BioAssay.
Compounds with a hit are over-represented: about 2.1% of the library has one in this group of screens.
CDK5 p35 inh: inhibitors of human CDK5/p35 kinase | Q00535+Q15078 | Recombinant CDK5/p35, ADP-Glo luminescence, 60 min | inhibition, % at 10 µM | 0.01% of 330,000 active;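 active means highest replicate inhibition of at least 50% and at least 75% of replicates reaching 50%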;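 further: plate controls were DMSO neutral control for no effect and GW8510 at 10 µM for full effect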
Target sequence (Q00535 whole entry, looked up): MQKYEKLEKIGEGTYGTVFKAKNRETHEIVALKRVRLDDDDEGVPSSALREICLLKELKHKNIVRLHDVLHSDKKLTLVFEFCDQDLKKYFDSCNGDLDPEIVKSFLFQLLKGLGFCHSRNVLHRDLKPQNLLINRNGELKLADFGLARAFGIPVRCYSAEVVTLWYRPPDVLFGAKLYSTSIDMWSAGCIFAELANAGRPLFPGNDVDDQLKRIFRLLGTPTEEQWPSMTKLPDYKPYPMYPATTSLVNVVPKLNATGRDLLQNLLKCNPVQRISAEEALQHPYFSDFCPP
Target sequence (Q15078 whole entry, looked up): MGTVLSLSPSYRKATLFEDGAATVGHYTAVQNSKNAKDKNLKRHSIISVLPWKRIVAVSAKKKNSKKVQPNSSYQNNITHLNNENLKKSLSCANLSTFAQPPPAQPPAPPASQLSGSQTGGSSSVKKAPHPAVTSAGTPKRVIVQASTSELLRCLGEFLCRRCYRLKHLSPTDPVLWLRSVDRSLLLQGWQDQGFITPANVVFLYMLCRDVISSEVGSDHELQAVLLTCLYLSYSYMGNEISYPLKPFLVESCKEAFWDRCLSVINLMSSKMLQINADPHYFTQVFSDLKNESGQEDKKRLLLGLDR
PKA-R2B activ: activators of human PKA-R2B complex. PKA-R2B holoenzyme dissociation, Cy5-IP20 fluorescence polarization; R2B truncated from residue 108, S112A mutant; 0% DMSO only, 100% 113 µM cGMP. activation, % at 11.4 µM. 0.079% of 340,000 active. P22694+P31323;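 active means activation above a cutoff set at the mean over all compounds plus 3 SD, cut at about 18% in these data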;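 further: higher means more holoenzyme dissociation and a rise in polarization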
SR-BI DiI inh: mouse SR-BI HDL lipid transfer inhibition; Q61009; ldlA[mSR-BI] CHO cells, DiI-HDL uptake fluorescence, 3 h; inhibition, % at 12.5 µM; 0.96% of 320,000 active; AID 488896;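 active means mean replicate inhibition of at least 70% and a set share of replicates each scoring 70 or more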;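 further: 0% = median of neutral control wells and 100% = median of positive control wells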
PKA-R1A act: activates the PKA-R1A holoenzyme complex | PKA-R1A dissociation, Cy5-IP20 fluorescence polarization; scaled: DMSO 0%, 113 µM cGMP 100% | activation, % at 11.4 µM | 0.083% of 340,000 active;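 active means percent activation above the mean of all tested compounds plus 3 SD, cut at about 19% in these data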;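 further: higher means more PKAc released from R1A so a rise in polarization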
dFosB activator: activators of mouse delta FosB homodimer; P13346; purified delta FosB, TAMRA-CDK5 oligo fluorescence polarization; percent of positive-control signal above neutral wells; activation, % at 25 µM; 0.99% of 340,000 active;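 active means mean activation above about 17%, with every replicate also reaching it, limit read from the data, passing the limit was not always enough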
SR-BI DiI-HDL act: SR-BI HDL lipid transfer activation; activation, % at 12.5 µM; 0.096% of 320,000 active; AID 504775; CHO ldlA[mSR-BI] cells, DiI-HDL uptake fluorescence, 3 h; 100 = double the neutral-control signal;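 active means mean replicate activation of at least 60% and every replicate at or above 60%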;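 further: 0% = median plate neutral-control signal and 100% = twice that signal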
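Material – SR-BI-overexpressing, LDLR-lacking CHO cells · Medium – BSA-supplemented, HEPES-buffered Ham's F12, pH 7.4 · Doses – single concentration · Times – compound with DiI-HDL co-incubation, 3 h at 37 °C · Measured by – bottom-read fluorescence, 550/595 nm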
* hit, by the source's call; i = inactive; u = inconclusive; x = no result given.

SMILES	CDK5 p35 inh	PKA-R2B activ	SR-BI DiI inh	PKA-R1A act	dFosB activator	SR-BI DiI-HDL act
COc1ccc(NC(=O)CS(=O)c2cccc(C(F)(F)F)c2)cc1 (stereo not drawn)	-1	-1	-15	1	-10	15
CC1CCN(C(=O)c2ccccc2SCC(=O)NCC2CCCCC2)CC1	0	-7	i	7	-7	588*
COc1cc(/C=C2/C(=N)N3C=CSC3=NC2=O)ccc1OCCCOc1c(C)cccc1C	0	-11	81*	-3	-8	-81
COc1ccc(C(=O)Nc2cccc3cccnc23)cc1OC	0	-7	79*	-9	-34	-79
COc1cc(NC(=O)c2ccc3c(c2)OCCO3)ccc1NC(=O)c1ccco1	-1	-1	46	4	2	-46
CCn1c(=O)cc(OCC(=O)NCCCN2CCCC2=O)c2ccccc21	1	3	1	-3	-3	-1
O=C(Nc1ccc2oc(-c3ccccc3Cl)nc2c1)c1ncn[nH]1	3	2	-8	-1	2	8
CCC1=NN(C(=O)c2ccccc2O)C(O)(c2ccccc2)C1 (stereo not drawn)	-2	-2	120*	-8	-6	-120
COc1ccc(Nc2cc(C)c3c(O)cccc3n2)cc1	3	-1	11	4	u	-11
Cc1ccccc1CC1SC(N)=NC1=O (stereo not drawn)	1	-2	-22	-5	4	22
COC(=O)c1cc2c(n1S(=O)(=O)c1ccc(C)cc1)C(=O)C(=O)c1[nH]cc(C(=O)OCc3ccccc3)c1-2	0	-1	88*	1	-14	-88
Nc1c(N(Cc2ccco2)C(=O)c2ccccc2F)c(=O)[nH]c(=O)n1Cc1ccccc1	0	-3	-5	-4	-3	5
CCOc1ccc(CCNC(=O)c2ccc(Cl)c(S(=O)(=O)N3CCOCC3)c2)cc1OCC	2	5	73*	-2	-3	-73
CCCCC1OC23CCCCC2C(C#N)(C(=N)O3)C1(C#N)C#N (stereo not drawn)	0	3	-81	-12	-72	81*
Cc1cc(NC(=O)/C=C/c2cccc(F)c2)n(-c2nc3ccccc3[nH]2)n1	-1	-10	95*	-5	6	-95
NC(=O)c1ccc(-c2nnn(CC(=O)Nc3cccc(S(=O)(=O)N4CCCC4)c3)n2)cc1	2	-1	26	-11	110*	-26
CCCOC(=O)c1c(NC(=O)/C=C/c2cnn(C)c2C)sc(C(=O)OCC)c1C	0	1	76*	-1	-2	-76
O=C(Nc1ncc(Cc2cc(Cl)ccc2Cl)s1)c1ccc([N+](=O)[O-])cc1	1	-4	82*	-13	-16	-82
Cc1ccc(CC(=O)NNC(=O)c2ccncc2)cc1C	3	-5	2	-11	-1	-2
O=S(=O)(Cc1ccccc1)C(CCCc1ccccc1)S(=O)(=O)Cc1ccccc1	2	-1	-1	5	-12	1
O=C(NC1CC2CCC(C1)N2Cc1ccccc1)c1ccccc1Cl (stereo not drawn)	1	1	7	-6	2	-7
O=c1ccc2[n+]([O-])c3ccc(O)cc3oc-2c1	-1	6	-18	11	40*	18
NC(N)=N/N=C/c1ccc(OCc2ccccc2)c(OCc2ccccc2)c1	-1	-9	x	-9	-311	x
CCOc1ccc(NS(=O)(=O)c2cccc(C(=O)N(C)Cc3ccco3)c2)cc1	0	-4	-12	-15	-6	12
C/C(CS(=O)(=O)c1ccc(Cl)c(Cl)c1)=N/NC(N)=S	2	-12	81*	-2	-6	-81
SMILES	CDK5 p35 inh	PKA-R2B activ	SR-BI DiI inh	PKA-R1A act	dFosB activator	SR-BI DiI-HDL act
CCC(C)(C)NC(=O)CN(Cc1ccc(OC)cc1)C(=O)CCC(=O)Nc1nccs1	-3	11	x	8	-3	x
O=C(N/N=C\c1cc([N+](=O)[O-])ccc1N1CCCC1)c1ccccn1	-1	12	73*	3	-4	-73
COc1ccc(Nc2ncnc3ccccc23)c(OC)c1	-1	3	5	12	0	-5
COCCN1CC(C(=O)NCc2ncccc2C)CCC1=O (stereo not drawn)	-2	10	-22	1	0	22
Cc1ccc(NC(=S)N(CCCN2CCCC2)Cc2cccn2Cc2ccc(Cl)cc2)cc1C	-1	-6	13	3	32*	-13
Oc1ccccc1-c1cc(-c2ccc(F)cc2)n[nH]1	1	-8	21	-11	-3	-21
O=C(CN1N=C(C(F)(F)F)CC1(O)c1ccc([N+](=O)[O-])cc1)c1ccccc1 (stereo not drawn)	-3	-7	4	2	-12	-4
COc1ccc(/C=N/NC(=O)c2ccc(Br)cc2)c(OC)c1	0	-3	83*	0	-3	-83
COc1cc(NCCCCCCN)c2ncccc2c1OC	0	-8	-1	-15	18*	1
CCN(CC(=O)NCc1ccc(F)cc1)C(=O)CN1CCN(c2cc(Cl)ccc2C)CC1	-4	2	x	2	-5	x
O=C(CCC(=O)NNc1nc2ccccc2c2nc(-c3ccccc3)nn12)NCCCN1CCOCC1	1	-1	2	4	-24	-2
CNC(=O)c1cc2c(-c3ccccc3)nn(C)c2s1	0	-8	35	-9	-41	-35
COc1ccc(-c2cc(C(F)(F)F)n3nc(C(=O)NCCN4CCOCC4)cc3n2)cc1	1	-8	77*	3	-21	-77
Cc1cc(C)n(C(=O)/C=C/c2cccs2)n1	-6	-8	0	-6	-13	0
O=C1NC2(CCCCCC2)C(=O)N1Cc1ccccc1Br	2	3	-9	4	-8	9
CCc1ccccc1NC(=O)CN(C)C(=O)c1cccc(S(=O)(=O)N2CCCCCC2)c1	1	-9	15	11	-14	-15
Cc1ccc(NC(=S)N(CCCN2CCCC2)Cc2cccn2Cc2ccc(Cl)cc2)cc1Cl	-1	1	-11	-1	69*	11
CC(=O)c1sc2nc(-c3cccs3)cc(C(F)(F)F)c2c1N	0	-2	72*	0	0	-72
O=C(N/N=C/c1cc([N+](=O)[O-])ccc1O)c1cccc(NC(=O)c2cccc(Cl)c2)c1	0	-3	-7	1	57*	7
O=C(NNC(=O)c1cc(Cl)ccc1O)c1cccc(S(=O)(=O)N2CCOCC2)c1	-3	6	107*	2	-5	-107
O=[N+]([O-])c1ccc(N/N=C/c2c[nH]c3ccccc23)cc1	0	3	92*	7	-1	-92
